Experimental data from ChEMBL document CHEMBL2062481 (J Med Chem, 2012).

What was measured:
[1] = 1-octanol-phosphate buffer distribution coefficient, log D of the compound at 1 uM after 2 hrs by shake flask method at pH 7.4; format: physicochemical
Procedure, shortened: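 Phosphate buffer (0.1 M, pH 7.4) and 1-octanol were mutually pre-saturated. Analyte at 1 μM in buffer was overlaid with octanol at two volume ratios chosen by lipophilicity class, three wells per ratio. Plates were shaken 2 h at 25 °C and centrifuged, and the aqueous phase was quantified by LC-MS. Results were accepted if the two ratio means agreed within 0.1 unit.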

[2] = AUC (0 to 24 hrs) in C3H/HeN mouse plasma at 25 mg/kg, iv administered as single dose; format: ADME, organism-based; set-up: time < 24 hr, dose 25 mg/kg, route intravenous
Procedure, shortened: (§1)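 Female C3H/HeN mice (19–25 g) received a single tail-vein iv dose in 100 μL PBS. Blood and urine (10 μL) were sampled at 6 and 30 min and at 1, 2, 4, 6 and 8 h. Samples were methanol-precipitated, centrifuged and quantified by LC-MS. n = 4.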

[3] = AUC (0 to 24 hrs) in C3H/HeN mouse urine at 25 mg/kg, iv administered as single dose; format: ADME, organism-based; set-up: time < 24 hr, dose 25 mg/kg, route intravenous; procedure, shortened: as §1
[4] = AUC (0 to 24 hrs) in C3H/HeN mouse plasma at 5 mg/kg, iv administered as single dose; format: ADME, organism-based; set-up: time < 24 hr, dose 5 mg/kg, route intravenous; procedure, shortened: as §1
[5] = AUC (0 to 24 hrs) in C3H/HeN mouse plasma at 1 mg/kg, iv administered as single dose; format: ADME, organism-based; set-up: time < 24 hr, dose 1 mg/kg, route intravenous; procedure, shortened: as §1
[6] = AUC (0 to 24 hrs) in C3H/HeN mouse urine at 1 mg/kg, iv administered as single dose; format: ADME, organism-based; set-up: time < 24 hr, dose 1 mg/kg, route intravenous; procedure, shortened: as §1
[7] = AUC (0 to 24 hrs) in C3H/HeN mouse plasma at 0.05 mg/kg, iv administered as single dose; format: ADME, organism-based; set-up: time < 24 hr, dose 0.05 mg/kg, route intravenous; procedure, shortened: as §1
[8] = AUC (0 to 24 hrs) in C3H/HeN mouse urine at 0.05 mg/kg, iv administered as single dose; format: ADME, organism-based; set-up: time < 24 hr, dose 0.05 mg/kg, route intravenous; procedure, shortened: as §1

| logD at 2 h, 1 µM [1] | Structure (SMILES) | other results |
| --- | --- | --- |
| 1.8 | OC[C@H]1O[C@H](Oc2ccc(-n3ccc4ccccc43)cc2Cl)[C@@H](O)[C@@H](O)[C@@H]1O | AUC(0-t) at 24 h [2]: 8200 ng·h/mL; AUC(0-t) at 24 h [3]: 19300 ng·h/mL |
| 1.8 | O=[N+]([O-])c1ccc2c(ccn2-c2ccc(O[C@H]3O[C@H](CO)[C@@H](O)[C@H](O)[C@@H]3O)c(Cl)c2)c1 | AUC(0-t) at 24 h [4]: 2300 ng·h/mL |
| 3 | COc1ccc2c(ccn2-c2ccc(O[C@H]3O[C@H](CO)[C@@H](O)[C@H](O)[C@@H]3O)c(Cl)c2)c1 | – |
| 2.8 | COC(=O)c1ccc2c(ccn2-c2ccc(O[C@H]3O[C@H](CO)[C@@H](O)[C@H](O)[C@@H]3O)c(Cl)c2)c1 | – |
| 1.1 | O=C(O)c1ccc2c(ccn2-c2ccc(O[C@H]3O[C@H](CO)[C@@H](O)[C@H](O)[C@@H]3O)c(Cl)c2)c1 | – |
| 1.8 | CS(=O)(=O)Nc1ccc2c(ccn2-c2ccc(O[C@H]3O[C@H](CO)[C@@H](O)[C@H](O)[C@@H]3O)c(Cl)c2)c1 | – |

The next lines start with the molecule.

| Structure (SMILES) | logD at 2 h, 1 µM [1] | other results |
| --- | --- | --- |
| O=C(O)c1ccc(-c2ccc(O[C@H]3O[C@H](CO)[C@@H](O)[C@H](O)[C@@H]3O)c(Cl)c2)cc1 | -0.8 | – |
| OC[C@H]1O[C@H](Oc2ccc(-n3ccc4c(OCc5ccccc5)cccc43)cc2Cl)[C@@H](O)[C@@H](O)[C@@H]1O | 2.7 | – |
| OC[C@H]1O[C@H](Oc2ccc(-n3ccc4ccccc43)cc2F)[C@@H](O)[C@@H](O)[C@@H]1O | 2.4 | – |
| O=[N+]([O-])c1ccc2c(ccn2-c2ccc(O[C@H]3O[C@H](CO)[C@@H](O)[C@H](O)[C@@H]3O)c(F)c2)c1 | 1.9 | – |
| OC[C@H]1O[C@H](Oc2ccc(-n3ccc4cc(Cl)cnc43)cc2Cl)[C@@H](O)[C@@H](O)[C@@H]1O | 3.4 | – |
| N#Cc1cnc2c(ccn2-c2ccc(O[C@H]3O[C@H](CO)[C@@H](O)[C@H](O)[C@@H]3O)c(Cl)c2)c1 | 1.6 | – |
| O=[N+]([O-])c1ccc2c(c1)CCN2c1ccc(O[C@H]2O[C@H](CO)[C@@H](O)[C@H](O)[C@@H]2O)cc1 | 1.9 | AUC(0-t) at 24 h [5]: 2200 ng·h/mL; AUC(0-t) at 24 h [6]: 586000 ng·h/mL |
| OC[C@H]1O[C@H](Oc2ccc(N3CCc4ccccc43)cc2)[C@@H](O)[C@@H](O)[C@@H]1O | 2.3 | – |
| O=[N+]([O-])c1ccc2c(c1)CCN2c1ccc(O[C@H]2O[C@H](CO)[C@@H](O)[C@H](O)[C@@H]2O)c(Cl)c1 | 1.9 | AUC(0-t) at 24 h [7]: 3500 ng·h/mL; AUC(0-t) at 24 h [8]: 33400 ng·h/mL |
| OC[C@H]1O[C@H](Oc2ccc(N3CCc4ccccc43)cc2Cl)[C@@H](O)[C@@H](O)[C@@H]1O | 2.8 | – |
| OC[C@H]1O[C@H](Oc2ccc(-c3cnc4[nH]ccc4c3)cc2Cl)[C@@H](O)[C@@H](O)[C@@H]1O | 3.2 | – |
| Cn1cnc2cc(-c3ccc(O[C@H]4O[C@H](CO)[C@@H](O)[C@H](O)[C@@H]4O)c(Cl)c3)cnc21 | 1.3 | – |
